Values after ≈ are worked out from the molar mass of the structure shown.
Key:
Candida albicans [1] = test: Minimum inhibitory concentration was determined against Candida albicans 3153A strain; assay type: functional
Candida albicans [2] = test: Minimum fungicidal concentration was determined against Candida albicans 3153A strain; assay type: functional
How it was run: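 Fungicidal endpoint: lowest drug concentration whose subcultures were negative or grew fewer than three colonies.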

Mus musculus [3] = test: The number of survivors/total infected at day 14 was determined after (ip) administration of 2 mg/kg in Candida albicans infected mice; 4/10; assay type: functional
Mus musculus [4] = test: The number of survivors/total infected at day 14 was determined after (ip) administration of 2 mg/kg in Candida albicans infected mice; 6/10; assay type: functional
Mus musculus [5] = test: The number of survivors/total infected at day 14 was determined after (ip) administration of 1 mg/kg in Candida albicans infected mice; 10/10
[6] = Candida albicans, read-out: MIC
[7] = Candida albicans, read-out: MFC

| SMILES | MIC (Candida albicans [1]) [µg/mL] | MIC (Candida albicans [1]; [6]) [µg/mL] | MFC (Candida albicans [2]) [µg/mL] | MFC (Candida albicans [2]; [7]) [µg/mL] | No. of survivors (Mus musculus [3]) | No. of survivors (Mus musculus [4]) | No. of survivors (Mus musculus [5]) |
| --- | --- | --- | --- | --- | --- | --- | --- |
| CC(C)CCC[C@@H](C)C1CCN[C@@]2(C)C3=C(CC[C@]12C)[C@@]1(C)CC[C@H](O)CC1CC3 (stereo partly drawn) | 3.1 (≈ 7.46 µM) | 3.1 (≈ 7.46 µM) | 6.3 (≈ 15.2 µM) | 6.3 (≈ 15.2 µM) | 4 | – | – |
| CC(C)[C@@H](C)/C=C/[C@@H](C)C1CCN[C@@]2(C)C3=CCC4C(C)(C)[C@@H](O)CC[C@]4(C)C3CC[C@]12C (stereo partly drawn) | 1.6 (≈ 3.51 µM) | 1.6 (≈ 3.51 µM) | 6.3 (≈ 13.8 µM) | 6.3 (≈ 13.8 µM) | – | – | – |
| CC(C)CCC[C@@H](C)C1CC(=O)N[C@@]2(C)C3=CCC4C[C@@H](O)CC[C@]4(C)C3CC[C@]12C (stereo partly drawn) | – | > 100 | – | – | – | – | – |
| CC(C)[C@@H](C)/C=C/[C@@H](C)C1CCN[C@@]2(C)C3=CCC4C[C@@H](O)CC[C@]4(C)C3CC[C@]12C (stereo partly drawn) | 0.8 (≈ 1.87 µM) | 0.8 (≈ 1.87 µM) | 6.3 (≈ 14.7 µM) | 6.3 (≈ 14.7 µM) | – | – | – |
| CC(C)CCC[C@@H](C)C1CCN[C@@]2(C)C3=CCC4C[C@@H](O)CC[C@]4(C)C3CC[C@]12C (stereo partly drawn) | 1.6 (≈ 3.85 µM) | 1.6 (≈ 3.85 µM) | 6.3 (≈ 15.2 µM) | 6.3 (≈ 15.2 µM) | – | 6 | – |
| CC(C)CCC[C@@H](C)C1CCN[C@@]2(C)C3=CCC4C(C)(C)[C@@H](O)CC[C@]4(C)C3CC[C@]12C (stereo partly drawn) | 1.6 (≈ 3.61 µM) | 1.6 (≈ 3.61 µM) | 3.1 (≈ 6.99 µM) | 3.1 (≈ 6.99 µM) | – | – | – |
| C[C@@H]1[C@H](O)[C@@H](C)/C=C/C=C/C=C/C=C/C=C/C=C/C=C/[C@H](O[C@@H]2O[C@H](C)[C@@H](O)[C@H](N)[C@@H]2O)C[C@@H]2O[C@](O)(C[C@@H](O)C[C@@H](O)[C@H](O)CC[C@@H](O)C[C@@H](O)CC(=O)O[C@H]1C)C[C@H](O)[C@H]2C(=O)O [AMPHOTERICIN B] | 0.16 (≈ 0.173 µM) | 0.16 (≈ 0.173 µM) | – | – | – | – | 10 |
| OC(Cn1cncn1)(Cn1cncn1)c1ccc(F)cc1F [FLUCONAZOLE] | 0.8 (≈ 2.61 µM) | 0.8 (≈ 2.61 µM) | – | – | – | – | – |

Source: ChEMBL document CHEMBL1124711, “Design and synthesis of 14 alpha-methyl-15-aza-D-homosterols as novel antimycotics” (1990)
